pCIP destab = p/CIP protein destabilization; Q05BA5; F442A p/CIP-EGFP cells, EGFP fluorescence, 16 h; decrease of EGFP signal, % at 10 µM; 290,000 tested, 0.01% active; AID 1984;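 active = EGFP signal decrease of at least 30% at 10 µM or well 3 SD below plate mean, unless failing retest; inactive = the rest, including hits failing retest or dose response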
Lipid droplet = modulators of hepatic lipid droplet formation | AML12 mouse hepatocytes, oleate lipid droplets, BODIPY imaging | inhibition, % at 6.5 µM | 240,000 tested, 0.4% active;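 active = lipid droplet intensity inhibited by at least 50%, with more than 500 cells counted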
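Material – AML12 mouse liver cells · Also added – oleate loading, 100 µM · Compound dosing – 6.5 µM single-point dosing · Times – overnight treatment with compound plus oleate · Measured by – fluorescence imaging, 20x objective, two fields per well · Read-out – percent inhibition of filter-corrected integrated lipid droplet intensity per well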
CTSL1 counter = cathepsin L1 inhibition, PFM18AAP counter-screen; recombinant F. hepatica cathepsin L1, Z-Leu-Arg-MCA fluorescence; inhibition, % at 5.96 µM; 300,000 tested, 0.49% active; AID 1906;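 active = inhibition above the mean of all tested compounds plus 3 SD, set per screening campaign, cut at about 17% in these data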;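 note: 0% = plate median of test compound wells and 100% = 1 µM Z-Phe-Ala-diazomethylketone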
Arrestin-AP2 inh = inhibitors of human beta-arrestin and AP2 interaction; 340,000 tested, 0.31% active; inhibition, % at 10 µM; FITC-arrestin peptide / GST-AP2 beads, flow cytometry; AP2 beta2 appendage carries R879A mutation; AID 504490;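 active = inhibition above a set limit, near 3 SD of compounds lacking own fluorescence, cut at about 54% in these data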;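 note: plate controls were DMSO wells for no effect and 5 µM unlabelled arrestin peptide for full effect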
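System: GST-AP2 R879A glutathione beads; medium: PBS, Tween 20 0.05%, BSA 0.1%; reagent: fluorescein-tagged arrestin peptide at 50 nM final; schedule: pre-incubation 12 min, peptide binding 1 h, room temperature; detection: flow cytometry, FL1 (488/535 nm); read-out: inhibition as reduced fluorescein signal on beads, percent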
Arr-AP2 CP1 = inhibitors of human beta-arrestin and AP2 interaction. inhibition, % at 10 µM. AID 504908. shares compounds with Arrestin-AP2 inh. GST-AP2 beads, FITC arrestin peptide binding, flow cytometry; GST-fused beta2-adaptin appendage, R879A mutant. 1,300 tested, 2% active;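 active = inhibition above a set limit, roughly 3 SD of non-fluorescent compound noise, cut at about 38% in these data; inactive = inhibition at or below that limit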;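 note: loss of bead fluorescence from 50 nM FITC arrestin peptide bound to appendage; 0% = negative control wells and 100% = excess unlabelled arrestin peptide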
Target sequence (P63010 whole entry, looked up, the tested form may be a part, one chain of several): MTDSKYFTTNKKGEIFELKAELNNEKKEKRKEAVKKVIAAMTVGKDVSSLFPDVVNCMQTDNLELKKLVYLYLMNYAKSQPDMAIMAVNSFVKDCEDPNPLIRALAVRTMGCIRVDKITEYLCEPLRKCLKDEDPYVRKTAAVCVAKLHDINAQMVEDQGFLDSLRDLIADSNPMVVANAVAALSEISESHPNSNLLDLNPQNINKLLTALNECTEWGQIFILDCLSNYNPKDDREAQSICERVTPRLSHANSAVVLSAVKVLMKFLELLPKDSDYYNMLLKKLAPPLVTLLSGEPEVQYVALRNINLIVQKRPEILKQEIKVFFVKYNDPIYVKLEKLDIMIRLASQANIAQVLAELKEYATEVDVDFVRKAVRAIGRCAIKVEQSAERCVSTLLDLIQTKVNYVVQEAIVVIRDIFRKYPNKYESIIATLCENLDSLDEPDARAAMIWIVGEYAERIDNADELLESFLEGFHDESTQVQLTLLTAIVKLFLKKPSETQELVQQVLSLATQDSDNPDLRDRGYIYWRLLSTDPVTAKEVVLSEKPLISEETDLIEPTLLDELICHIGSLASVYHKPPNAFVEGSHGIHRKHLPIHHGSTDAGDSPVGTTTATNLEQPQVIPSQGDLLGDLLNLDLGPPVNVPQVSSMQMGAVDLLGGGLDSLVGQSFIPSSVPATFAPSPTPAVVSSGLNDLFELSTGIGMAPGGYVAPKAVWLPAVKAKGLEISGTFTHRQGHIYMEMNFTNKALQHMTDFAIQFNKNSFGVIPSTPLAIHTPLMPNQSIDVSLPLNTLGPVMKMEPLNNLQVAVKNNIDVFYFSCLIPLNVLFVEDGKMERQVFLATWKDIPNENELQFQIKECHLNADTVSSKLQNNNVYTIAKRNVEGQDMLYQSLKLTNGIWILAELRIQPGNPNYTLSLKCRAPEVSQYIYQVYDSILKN
GST-FITC bead = counter-screen for beta-arrestin AP2 inhibitors: GST-GSH bead binding; inhibition, % at 10 µM; shares compounds with Arrestin-AP2 inh; AID 588338; GST-fluorescein binding to GSH beads, fluorescence; 1,300 tested, 2% active;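 active = inhibition above 50%, about 3 SD of the inhibition seen with non-fluorescent compounds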;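 note: fluorescein maleimide labelled GST captured on 4 micron glutathione beads; higher means more loss of bead fluorescence from quenching or blocked binding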
The depositor's hits bear a star; nt = not tested or not shown. The list is not random: actives were taken first. Their share in the collection is about 1%.

SMILES	pCIP destab	Lipid droplet	CTSL1 counter	Arrestin-AP2 inh	Arr-AP2 CP1	GST-FITC bead
O=C(Nc1ccc(OC(F)F)cc1)c1cc(S(=O)(=O)N2CCOCC2)ccc1N1CCCC1	nt	nt	nt	28	1	2
O=C(c1cnc2n(c1=O)CCS2)N1CCc2ccccc21	-7	-8	3	4	nt	nt
CCCc1cc(N2CCN(c3ccccn3)CC2)n2nc(C)c(-c3ccccc3)c2n1	-4	nt	3	17	nt	nt
CCCCNS(=O)(=O)c1ccc(NC(=O)Cc2ccccc2[N+](=O)[O-])cc1	-4	-3	-3	56*	1	1
Cc1ccc(C2/C(=C(\O)c3ccc4c(c3)OCCO4)C(=O)C(=O)N2CC2CCCO2)cc1 (stereo not drawn)	-3	4	nt	59*	-1	-4
COC(=O)c1c(C(=O)OC)c2ccccn2c1C(=O)c1ccccc1	-14	9	-1	-13	nt	nt
CNC(=O)c1ccc(N(Cc2ccccc2)S(C)(=O)=O)cc1	-13	15	0	-3	nt	nt
COc1ccc2cc(-c3cc(C(=O)OCC(=O)NC4CCS(=O)(=O)C4)c4ccccc4n3)ccc2c1 (stereo not drawn)	-10	4	-1	106*	60*	188*
COCCNC(=O)C(c1ccc(F)cc1)N(Cc1ccco1)C(=O)CCC(=O)Nc1nccs1 (stereo not drawn)	9	nt	0	-6	nt	nt
Cc1nc(OCC(=O)c2ccc(Cl)cc2)c(C#N)c2c1COC(C)(C)C2	3	-19	-1	91*	3	-3
CCOC(=O)c1cc2c(nc1NC(=S)NCc1ccccc1)CCCC2	-6	1	1	103*	-6	-2
Cn1c(N)c(C(=O)COC(=O)c2cccs2)c(=O)n(C)c1=O	-4	1	0	17	1	2
CCOC(=O)N1CCc2[nH]c3ccc(C)cc3c2C1	0	5	-3	9	nt	nt
Cc1ccc(S(=O)(=O)Nc2cc(Cl)c(O)cc2C)cc1	-2	nt	2	58*	4	-4
Cc1ccc(CN2CCN(C3CSCCSC3)CC2CCO)cc1 (stereo not drawn)	-4	-5	8	2	nt	nt
N#Cc1cn(-c2ccccc2)nc1C(=O)c1ccccc1	-1	26	-6	83*	-2	-8
CCN(CC(=O)Nc1ccc(NC(C)=O)cc1)C(=O)CCCSc1nc2ccccc2[nH]1	nt	nt	-3	66*	-16	1
Cc1ccc(NC(=O)CCS(=O)(=O)c2ccccc2)cc1S(=O)(=O)N1CCCCCC1	nt	nt	nt	58*	-10	0
COc1cc(=O)n(C)c2ccccc12	-12	11	3	1	nt	nt
O=C(Nc1cccnc1Cl)c1noc2c1CCc1ccccc1-2	-1	1	-1	55*	10	-16
Cc1ccccc1Oc1nc2ccccc2n2cnnc12	-1	2	0	7	nt	nt
Cn1c(N)c(C(=O)COC(=O)c2ccnc3ccccc23)c(=O)n(C)c1=O	-11	-2	2	6	nt	nt
N/C(=N\OC(=O)c1ccc([N+](=O)[O-])cc1Cl)c1ccccn1	1	4	1	0	nt	nt
COc1ccc(/C=C/C(=O)OCC(=O)NC2CCCC(C)C2C)c(OC)c1 (stereo not drawn)	nt	nt	nt	64*	3	-6
O=C(C[n+]1cc(-c2ccc(F)cc2)n2c1CCC2)N1c2ccccc2Sc2ccccc21	2	-68	-4	-1	nt	nt
SMILES	pCIP destab	Lipid droplet	CTSL1 counter	Arrestin-AP2 inh	Arr-AP2 CP1	GST-FITC bead
O=C(Nc1nc(-c2cc3ccccc3o2)cs1)c1ccc(S(=O)(=O)N2CCCC2)cc1	-17	-18	-5	13	nt	nt
CCCc1nc2c(=O)n(C)c(=O)nc-2n(C)n1	nt	-15	nt	14	nt	nt
O=C(Cc1ccc(NC(=O)C2CCN(C(=O)C3CCC3)CC2)cc1)Nc1cccc(C(=O)N2CCCCC2)c1	nt	nt	nt	60*	5	-12
O=C1CC(c2ccco2)CC2=C1C1c3ccccc3C(=O)N1c1ccccc1N2 (stereo not drawn)	-12	1	-9	99*	6	-4
CCOC(=O)C1=C(COC(=O)COc2ccc(C(C)=O)cc2)NC(=O)NC1C (stereo not drawn)	nt	nt	-1	-2	5	1
NNC(=O)CNc1cccc(Cl)c1	-18	-19	2	7	nt	nt
Cc1cc(NC(=O)COC(=O)C2CSC3(C)CCC(=O)N23)ccc1Br (stereo not drawn)	nt	nt	nt	-8	-9	5
O=C(NC(=S)Nc1nc(-c2ccccc2)cs1)c1cncc(Br)c1	-12	nt	0	-20	nt	nt
CN(C)S(=O)(=O)c1ccc(Cl)c(NC(=O)COC(=O)C2CSC3(C)CCC(=O)N23)c1 (stereo not drawn)	1	0	-2	25	1	12
O=C(Oc1ccc2ccc(=O)oc2c1)N1CCOCC1	-5	nt	8	55*	1	-9
CCCCCOc1ccc(NC(=O)CSc2cccc3cccnc23)cc1	-2	-1	5	107*	4	-4
COc1cccc(CN(C)c2nc(-c3cccs3)nc3ccccc23)c1	-6	5	4	55*	-11	-3
CC(=O)Nc1ccc(S(=O)(=O)N2c3ccccc3NC(=O)CC2C)c(Cl)c1 (stereo not drawn)	8	7	-3	54*	-18	-1
CCN(CC)C(=O)c1sc(NC(=O)Cc2cccs2)c(C#N)c1C	-5	nt	-2	0	nt	nt
CC(C)CCNC(=O)CCC(=O)NNc1nc2ccccc2c2nc(-c3ccccc3)nn12	-1	-7	1	63*	-2	3
CCc1ccc(C(=O)OCC(=O)c2c(N)n(CC(C)C)c(=O)n(C)c2=O)cc1	15	-2	9	-13	-3	-2
O=c1[nH]cnc2sc3c(c12)CN(Cc1ccccc1)CC3	0	-1	0	7	nt	nt
CC1CN(S(=O)(=O)c2ccc(C(=O)Nc3nc(-c4cc5ccccc5o4)cs3)cc2)CC(C)O1 (stereo not drawn)	-8	-5	0	107*	-6	-2
O=C(NCc1cccs1)C1CCC(CNS(=O)(=O)c2ccccc2)CC1 (stereo not drawn)	-43	-8	-3	26	nt	nt
CC(C)Cn1c(N)c(C(=O)COC(=O)c2ccccc2Cl)c(=O)n(C)c1=O	-7	18	2	-17	6	-3
O=C(NC(=S)Nc1ccc(N2CCOCC2)cc1)c1cccs1	-4	-3	4	60*	-4	3
CCC1(c2ccccc2)NC(=O)N(CC(=O)N(C)Cc2ccccc2)C1=O (stereo not drawn)	3	12	-6	14	nt	nt
